HKDC1 inh = inhibitors of human hexokinase HKDC1. Q2TB90. 340,000 tested, 0.16% active. recombinant HKDC1, G6PDH/diaphorase resazurin coupled fluorescence. inhibition, % at 20 µM;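 active = inhibition above about 35% when tested at 20 µM, limit read from the data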;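 note: plate controls were DMSO wells with enzyme for no effect and DMSO wells lacking enzyme for full effect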
Target sequence (Q2TB90 whole entry, looked up): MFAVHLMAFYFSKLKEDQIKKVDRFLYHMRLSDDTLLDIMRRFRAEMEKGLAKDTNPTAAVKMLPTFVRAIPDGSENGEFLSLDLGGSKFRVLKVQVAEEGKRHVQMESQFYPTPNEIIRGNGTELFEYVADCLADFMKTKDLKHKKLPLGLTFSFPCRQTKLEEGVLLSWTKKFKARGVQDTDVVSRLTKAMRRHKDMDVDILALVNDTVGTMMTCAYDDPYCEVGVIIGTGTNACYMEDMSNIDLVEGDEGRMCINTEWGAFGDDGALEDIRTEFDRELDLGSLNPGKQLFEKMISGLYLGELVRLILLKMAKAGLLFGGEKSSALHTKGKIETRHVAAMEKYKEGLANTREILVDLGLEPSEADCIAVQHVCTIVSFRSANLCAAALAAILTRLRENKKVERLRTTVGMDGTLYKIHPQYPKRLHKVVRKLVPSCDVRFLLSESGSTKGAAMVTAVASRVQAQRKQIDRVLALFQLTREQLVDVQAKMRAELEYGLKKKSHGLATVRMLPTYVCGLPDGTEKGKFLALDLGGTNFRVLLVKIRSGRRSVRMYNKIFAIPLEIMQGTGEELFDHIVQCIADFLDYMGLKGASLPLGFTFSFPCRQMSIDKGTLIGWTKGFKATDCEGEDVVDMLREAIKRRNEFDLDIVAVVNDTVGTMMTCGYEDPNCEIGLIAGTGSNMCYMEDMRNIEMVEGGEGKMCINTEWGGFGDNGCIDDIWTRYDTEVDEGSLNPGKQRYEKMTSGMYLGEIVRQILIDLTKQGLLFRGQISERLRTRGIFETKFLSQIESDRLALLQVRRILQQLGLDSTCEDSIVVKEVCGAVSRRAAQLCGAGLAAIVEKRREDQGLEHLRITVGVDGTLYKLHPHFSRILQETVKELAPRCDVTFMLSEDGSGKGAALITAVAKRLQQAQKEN
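Assay system: in-house recombinant HK5 (HKDC1) enzyme. Input: HKDC1 at 5 µg/mL. Medium: Tris pH 8.0 buffer with MgCl2, Tween-20, BSA, BME. Dosing: single 20 µM dose. Schedule: 90 min reaction incubation at room temperature, dark. Signal: resazurin-to-resorufin fluorescence via G6PDH and diaphorase coupling, 525/613 nm. Controls: DMSO-enzyme wells negative, buffer-substituted wells positive.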
PfM18AAP inh-1 = blocks P. falciparum M18 aspartyl aminopeptidase | recombinant PfM18AAP, H-Glu-NHMec fluorogenic cleavage | AID 1822 | 290,000 tested, 1.2% active | inhibition, % at 7.35 µM;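 active = inhibition above the campaign mean inhibition over all tested compounds plus 3 SD, cut at about 28% in these data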;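 note: 0% = plate median of test compound wells and 100% = 2 mM ZnCl2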
APOBEC3A inh = inhibitors of human APOBEC3A DNA deaminase; P31941; recombinant A3A, FAM/TAMRA ssDNA deamination fluorescence; inhibition, % at 20 µM; 330,000 tested, 0.41% active;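 active = at least 40% inhibition at 20 µM here, with at most 30% in a related deaminase screen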;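 note: plate controls were A3A with DMSO for no effect and wells lacking A3A enzyme for full effect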
PfG6PD inh = PfG6PD (Plasmodium falciparum) enzyme inhibition. PfGluPho enzyme, NADPH resazurin-diaphorase fluorescence. inhibition, % at 20 µM. 350,000 tested, 0.78% active. AID 504690;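 active = inhibition reaching at least a set limit at 20 µM in the primary screen, cut at about 59% in these data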;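 note: 0% = DMSO wells with substrate and 100% = DMSO wells lacking glucose-6-phosphate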
APOBEC3G inh = inhibitors of human APOBEC3G DNA deaminase | Q9HC16 | recombinant A3G, ssDNA deamination FAM/TAMRA fluorescence | inhibition, % at 20 µM | 330,000 tested, 0.28% active;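 active = inhibition of at least 40% at 20 µM, with no more than 30% in the related APOBEC3A deaminase screen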;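 note: plate controls were DMSO wells with A3G for no effect and wells lacking A3G enzyme for full effect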
UBC9 SUMO inh = inhibitors of human SUMOylation (UBC9). HTRF SUMOylation assay, SAE1/SAE2 + UBC9, in vitro. inhibition, % at 35 µM. 290,000 tested, 0.36% active. AID 2006; in the data active = inhibition above about 50%, passing the limit was not always enough
PfM18AAP inh-2 = confirmation of Plasmodium falciparum M18 aspartyl aminopeptidase inhibitors | shares compounds with PfM18AAP inh-1 | recombinant PfM18AAP, H-Glu-NHMec fluorogenic cleavage | inhibition, % at 7.35 µM | 2,400 tested, 28% active;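 active = mean inhibition over replicate wells above the hit cutoff set for the earlier primary screen, cut at about 29% in these data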;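 note: 0% = median of test compound wells and 100% = 2 mM ZnCl2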
CTSL1 confirm = counter-screen for PFM18AAP inhibitors: confirmation of human cathepsin L inhibitors | shares compounds with PfM18AAP inh-1 | purified cathepsin L1, Z-Leu-Arg-MCA fluorescence | inhibition, % at 5.96 µM | 2,400 tested, under 10 active;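 active = average inhibition across replicates above the hit cutoff set in the earlier primary screen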;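 note: 0% = median of test compound wells and 100% = Z-Phe-Ala-diazomethylketone 1 µM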
A3A conf = confirmation of human APOBEC3A DNA deaminase inhibitors. inhibition, % at 20 µM. shares compounds with APOBEC3A inh. 1,400 tested, 63% active. recombinant A3A, ssDNA deaminase UDG fluorescence assay;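 active = inhibition reaching a set limit, 80% of the first screen's cutoff, at 20 µM in any replicate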;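 note: plate controls were DMSO wells with A3A for no effect and wells lacking A3A enzyme for full effect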
UDG ctr A3A = inhibits UDG, flagging false APOBEC3A inhibitors | UDG counterscreen, FAM/TAMRA uracil oligo fluorescence | shares compounds with APOBEC3A inh | AID 504714 | inhibition, % at 20 µM | 1,000 tested, under 10 active; call rule not given here
PfG6PD confirm = PfG6PD inhibition, single-dose confirmed; AID 504753; shares compounds with PfG6PD inh; recombinant PfGluPho, NADPH-diaphorase-resazurin fluorescence; inhibition, % at 20 µM; 2,400 tested, 34% active;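 active = inhibition of at least 50% at 20 µM in any single replicate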;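 note: 0% = DMSO with substrate and 100% = DMSO lacking glucose-6-phosphate substrate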
Diaphorase 10uM = counter-screen for P. falciparum G6PD inhibitors: diaphorase inhibitors, oxidizers; shares compounds with PfG6PD inh; diaphorase-coupled resazurin reduction, fluorescence, NADPH 10 uM; inhibition, % at 20 µM; 820 tested, 39% active; AID 504862;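 active = average inhibition reaching 50% or more with the compound at 20 µM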;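 note: resorufin red fluorescence formed as diaphorase reduces resazurin using NADPH; 0% = DMSO with enzyme and 100% = DMSO without enzyme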
Diaphorase 30uM = diaphorase inhibition or oxidation at 30 uM NADPH. shares compounds with PfG6PD inh. Diaphorase/resazurin coupled assay, resorufin fluorescence. inhibition, % at 20 µM. 820 tested, 29% active. AID 504863;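 active = inhibition averaging 50% or more, tested at 20 µM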;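 note: 0% = DMSO with enzyme and 100% = DMSO wells lacking diaphorase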
The depositor's hits bear a star; x = no result given. This is a sample that favours compounds with a hit; in the whole collection about 2.4% have one here.

SMILES	HKDC1 inh	PfM18AAP inh-1	APOBEC3A inh	PfG6PD inh	APOBEC3G inh	UBC9 SUMO inh	PfM18AAP inh-2	CTSL1 confirm	A3A conf	UDG ctr A3A	others
COc1ccc(C2=NCC(=S)Nc3ccc(Cl)cc32)cc1Cl	-7	0	-1	-17	2	8	x	x	x	x
O=c1[nH]c(=S)[nH]c(O)c1/C=C1/C=c2ccccc2=N1	7	44*	x	22	x	4	59*	-3	x	x
CN1CCC(OC(=O)Cc2ccccc2)CC1	-13	-4	0	10	0	4	x	x	x	x
CN(C)c1ccc(/C=C2/C(=O)NC(=O)N(Cc3ccco3)C2=O)cc1	9	16	60*	13	20	27	x	x	39*	-4
O=C(OCC(=O)c1ccc([N+](=O)[O-])cc1)/C(=C\c1ccc(Cl)cc1)NC(=O)c1ccccc1	-8	40*	-3	44	3	11	4	12	x	x	PfG6PD confirm=69*;Diaphorase 10uM=-3;Diaphorase 30uM=-12
C=CCN1CCc2cccc3c2[C@H]1Cc1ccc(O)c(O)c1-3	7	62*	-12	81*	19	22	56*	-5	x	x	PfG6PD confirm=84*;Diaphorase 10uM=23;Diaphorase 30uM=14
C[N+]1(CC(COCc2ccccc2)OC(=O)Cc2ccccc2)CCOCC1 (stereo not drawn)	-8	-1	41*	-16	18	2	x	x	69*	1
CC1=C[C@@H]2c3cccc4[nH]cc(c34)C[C@H]2N(C)C1	8	48*	16	59*	32	21	-12	-1	x	x	PfG6PD confirm=-34
CCC(=O)C(CCN1CCOCC1)(c1ccccc1)c1ccccc1	1	x	-4	-1	-4	x	x	x	x	x
COC(=O)Cn1cc(C=C2C(=O)NC(=O)NC2=O)c2ccccc21	1	49*	-4	15	-8	-12	30*	-7	x	x
CCN(CC)c1ccc(N=Cc2c(O)[nH]c(=O)[nH]c2=O)cc1	1	44*	-2	21	-2	-5	-36	4	x	x
O=C(COc1ccccc1)NCCc1cnc[nH]1	1	-1	-2	9	-9	0	x	x	x	x
CCn1cc(C=C2C(=O)NC(=O)NC2=O)c2ccccc21	10	42*	1	-9	-6	5	38*	0	x	x
O=C1NC(=O)N(c2ccc3c(c2)OCO3)C(=O)/C1=C\c1ccc(-c2ccccc2C(=O)O)o1	2	24	76*	45	26	19	x	x	65*	-2
CCCCCCC[n+]1ccc(-c2cc[n+](CCCCCCC)cc2)cc1	-2	9	58*	-4	28	2	x	x	75*	-2
COc1ccc(CN2C(=O)NC(=O)/C(=C\c3ccco3)C2=O)cc1	10	5	47*	27	26	14	x	x	62*	2
C[N+]1(CC2COC(c3ccco3)O2)CCCCC1 (stereo not drawn)	3	-8	60*	-3	25	8	x	x	66*	-1
CC(C)NC(=O)Cn1cc(C(=O)c2ccccc2)c2ccccc21	-4	-4	-2	4	-8	7	x	x	x	x
Cc1cc(/C=C2\C(=O)NC(=O)N(c3ccc(Br)cc3)C2=O)c(C)n1-c1cc(C(=O)O)cc(C(=O)O)c1	15	35*	80	8	47	15	-2	-6	x	x
CCC[N+]12CCC(CC1)C(=C(c1ccccc1)c1ccccc1)C2	5	3	-6	-17	-10	-2	x	x	x	x
O=C1NC(=O)N(CCc2ccc(F)cc2)C(=O)/C1=C/c1ccco1	9	8	74*	26	27	27	x	x	52*	6
CCCCC/C(=N/O)c1c(C)[nH]c2ccccc12	2	1	-2	25	-10	-11	x	x	x	x
COc1ccc2c3c1OC1C(O)C=CC4C(C2)[N+](C)(C)CCC341 (stereo not drawn)	1	1	71*	29	16	7	x	x	51*	x
CCN(CC)P(c1n(C)cc[n+]1C)N(CC)CC	-6	-2	62*	-10	11	11	x	x	65*	-1
CC[n+]1c(/C=C/N(C)c2ccccc2)sc2ccc(Cl)cc21	-12	36*	-3	7	-1	29	-47	3	x	x
SMILES	HKDC1 inh	PfM18AAP inh-1	APOBEC3A inh	PfG6PD inh	APOBEC3G inh	UBC9 SUMO inh	PfM18AAP inh-2	CTSL1 confirm	A3A conf	UDG ctr A3A	others
C[N+]1(C)[C@@H]2CC(OC(=O)[C@H](CO)c3ccccc3)C[C@H]1[C@@H]1O[C@@H]12 (stereo partly drawn)	-10	-5	0	-7	-1	-9	x	x	x	x
CNC(C(=O)c1ccccc1)C(OC)c1ccccc1 (stereo not drawn)	-6	7	1	-2	2	-10	x	x	x	x
CCCCn1c(N)c(N(CCOC)C(=O)CN2CC=C(c3ccccc3)CC2)c(=O)[nH]c1=O	-3	5	-4	-8	-8	12	x	x	x	x
O=C1CN=C(c2ccccc2)c2oc3ccc(Br)cc3c2N1	2	-6	0	-8	-3	13	x	x	x	x
Cc1ccc(C(c2nnnn2Cc2ccccc2)N2CC=C(c3ccc(F)cc3)CC2)cc1 (stereo not drawn)	-5	-2	-2	1	-6	14	x	x	x	x
COc1ccc(C2CN(C)CC2C(=O)c2ccc(F)cc2)cc1Cl (stereo not drawn)	-6	-12	0	-6	-6	4	x	x	x	x
CC1=C(C(=O)O)N2C(=O)C(NC(=O)Cc3ccccc3)C2SC1 (stereo not drawn)	2	48*	7	25	-5	5	-17	-1	x	x
Cc1ccc(C2=NCC(=O)N(CC(=O)N3CCCCC3)c3sc(C)c(C)c32)cc1	-3	1	-3	-20	-4	-27	x	x	x	x
CC(c1ccccc1F)n1cc(C(=O)Nc2ccc3nc[nH]c3c2)nn1 (stereo not drawn)	0	-12	0	0	1	-3	x	x	x	x
C=Cc1ccc(Cn2c(C(=O)O)c(C=O)c3ccccc32)cc1	4	-1	74*	-6	5	10	x	x	17	x

Bioassay records: PubChem, several laboratories
